The test system of assay [1] is Trypanosoma cruzi. Put plainly: Maximum inhibitory activity against Trypanosoma cruzi (amastigotes). Type of assay: functional.
In assay [2] the test system is Trypanosoma cruzi. Put plainly: Inhibitory concentration against Trypanosoma cruzi (epimastigotes). The assay is classed as functional, organism-based. The essentials:
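Epimastigote growth inhibition; IC50 values are the means of three experiments.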

For assay [3], the system named is Trypanosoma cruzi. Nature of the assay: Inhibitory concentration against Trypanosoma cruzi (amastigotes). Type of assay: functional, organism-based.
Assay [4] relates to Trypanosoma cruzi. Nature of the assay: Maximum inhibitory activity against Trypanosoma cruzi (amastigotes).

The values that follow come from ChEMBL document CHEMBL1136233, “Bisphosphonates derived from fatty acids are potent inhibitors of Trypanosoma cruzi farnesyl pyrophosphate synthase” (Bioorg Med Chem Lett, 2003).

In general, Inhibition refers to how much of the control response was suppressed. The low end stands for a weak effect, the high end for a strong effect. The term IC50 denotes the concentration needed to halve the response being measured.

As for `CCCC(P(=O)(OCC)OCC)P(=O)(OCC)OCC`, in the assay on Trypanosoma cruzi [1], the Inhibition stood at 27%. The IC50 in the assay with Trypanosoma cruzi [2] and with Trypanosoma cruzi [3] (Trypanosoma cruzi) was more than 70 µM throughout.

For the compound `CCCCCCCC(P(=O)(O)O)P(=O)(O)O`, in the assay on Trypanosoma cruzi [1], the Inhibition was found to be 49%. Also, the IC50 in the assay with Trypanosoma cruzi [2] and in the assay on Trypanosoma cruzi [3] (Trypanosoma cruzi) was more than 70 µM each time.

The compound `CCCCCC(O)(P(=O)(O)O)P(=O)(O)O` yielded an Inhibition in the assay with Trypanosoma cruzi [4] of 34%. Besides, the IC50 with Trypanosoma cruzi [2] and in the assay with Trypanosoma cruzi [3] (Trypanosoma cruzi) was more than 70 µM in each case.

In the case of `CCCCCCC(O)(P(=O)(O)O)P(=O)(O)O`, the IC50 in the assay on Trypanosoma cruzi [3] was found to be 18.1 µM.

`CCCCCCC(P(=O)(OCC)OCC)P(=O)(OCC)OCC` came in with an IC50 in the assay on Trypanosoma cruzi [2] of more than 50 µM.

`CCCCCC(P(=O)(OCC)OCC)P(=O)(OCC)OCC` gave an IC50 in the assay on Trypanosoma cruzi [2] of more than 50 µM.

`CCCCCCCC(P(=O)(OCC)OCC)P(=O)(OCC)OCC` showed an IC50 in the assay on Trypanosoma cruzi [2] of more than 50 µM.

Take `CCCCC(P(=O)(OCC)OCC)P(=O)(OCC)OCC`: the IC50 was more than 70 µM in the assay with Trypanosoma cruzi [2] and more than 50 µM with Trypanosoma cruzi [3] (Trypanosoma cruzi).

The compound `CCCCCCCCCC(O)(P(=O)(O)O)P(=O)(O)O` yielded an IC50 with Trypanosoma cruzi [2] of more than 70 µM.

For the compound `CCCCC(P(=O)(O)O)P(=O)(O)O`, the IC50 in the assay on Trypanosoma cruzi [2] and in the assay on Trypanosoma cruzi [3] (Trypanosoma cruzi) was more than 70 µM each time.

In the assay with Trypanosoma cruzi [1], `CCC(P(=O)(O)O)P(=O)(O)O` displayed an Inhibition of 21%. Also, the IC50 in the assay on Trypanosoma cruzi [2] and with Trypanosoma cruzi [3] (Trypanosoma cruzi) was more than 100 µM throughout.

With `CCCCCCCC(O)(P(=O)(O)O)P(=O)(O)O`, the Inhibition in the assay with Trypanosoma cruzi [4] is recorded as 41%. The IC50 in the assay on Trypanosoma cruzi [2] and with Trypanosoma cruzi [3] (Trypanosoma cruzi) was more than 70 µM each time.

On to `CCCCCCCCC(O)(P(=O)(O)O)P(=O)(O)O`, for which the IC50 in the assay with Trypanosoma cruzi [2] was more than 70 µM.

In the case of `CCCC(P(=O)(O)O)P(=O)(O)O`, the Inhibition with Trypanosoma cruzi [1] worked out at 28%. Further, the IC50 in the assay with Trypanosoma cruzi [2] is more than 100 µM; in the assay on Trypanosoma cruzi [3] (Trypanosoma cruzi), more than 90 µM.

As to `CCOP(=O)(OCC)C(CC)P(=O)(OCC)OCC`, the IC50 in the assay on Trypanosoma cruzi [3] (Trypanosoma cruzi) was more than 70 µM.

With `CCCCCCCCCC(P(=O)(OCC)OCC)P(=O)(OCC)OCC`, the IC50 in the assay with Trypanosoma cruzi [2] was more than 50 µM.

Turning to `CCCCCCCCCC(P(=O)(O)O)P(=O)(O)O`, the IC50 with Trypanosoma cruzi [2] is more than 70 µM.

For the compound `CCCCCCC(P(=O)(O)O)P(=O)(O)O`, the Inhibition with Trypanosoma cruzi [1] stood at 47%. Further, the IC50 in the assay with Trypanosoma cruzi [2] and in the assay with Trypanosoma cruzi [3] (Trypanosoma cruzi) was more than 70 µM each time.

The compound `CCCCCCCCC(P(=O)(O)O)P(=O)(O)O` had an IC50 in the assay with Trypanosoma cruzi [2] of more than 70 µM.

In the assay with Trypanosoma cruzi [2], `CCCCCC(P(=O)(O)O)P(=O)(O)O` returned an IC50 of more than 70 µM.

With `CCCCCCCCCCCCCC(O)(P(=O)(O)O)P(=O)(O)O`, the Inhibition in the assay on Trypanosoma cruzi [1] is recorded as 10%. In the assay with Trypanosoma cruzi [3] (Trypanosoma cruzi), this compound had an IC50 of more than 70 µM.

For the compound `CCCC(O)(P(=O)(O)O)P(=O)(O)O`, the IC50 in the assay on Trypanosoma cruzi [2] was more than 70 µM.

For `CCCCCCCCC(P(=O)(OCC)OCC)P(=O)(OCC)OCC`, the IC50 in the assay on Trypanosoma cruzi [2] and with Trypanosoma cruzi [3] (Trypanosoma cruzi) was more than 50 µM throughout.
